Source: ChEMBL document CHEMBL4033743, “Design, synthesis, and structure-activity relationships of pyrimido[4,5-b]indole-4-amines as microtubule depolymerizing agents that are effective against multidrug resistant cells” (Bioorg Med Chem Lett, 2017)
Active and inactive are the calls of the source.

Experiments:
[1] = Induction of microtubule depolymerization in rat A10 cells assessed as cellular microtubule loss incubated for 18 hrs by indirect immunofluorescence assay; format: cell-based; settings: A10, 18 h
Method in brief: (§1)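 Cellular microtubule loss was scored. EC50 was defined as the concentration causing 50% loss of cellular microtubules.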

[2] = test system: MDA-MB-435; test: Antiproliferative activity against human MDA-MB-435 cells by SRB assay; format: functional, cell-based
Method in brief: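 Proliferation of MDA-MB-435 melanoma cells was read by sulforhodamine B (SRB) assay. IC50 was taken as the concentration causing 50% inhibition of proliferation.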

[3] = Inhibition of bovine brain tubulin assembly; design: species or system Bos taurus
[4] = organism: Bos taurus; test: Inhibition of [3H]colchicine binding to bovine brain tubulin at 5 uM
[5] = test system: SK-OV-3; test: Antiproliferative activity against human SKOV3 cells by SRB assay; format: functional, cell-based
Method in brief: (§2)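 Antiproliferative IC50s were measured by SRB assay in isogenic cell-line pairs. For Pgp-mediated resistance, the pair was parental SK-OV-3 ovarian cancer cells and Pgp-expressing SK-OV-3 MDR-1-M6/6 cells. For βIII-tubulin-mediated resistance, the pair was parental HeLa cells and βIII-tubulin-expressing HeLa cells.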

[6] = Antiproliferative activity against human SKOV3-MDR1-M6/6 cells by SRB assay; format: functional, cell-based; method in brief: as §2
[7] = Resistance index, ratio of IC50 for antiproliferative activity against human SKOV3-MDR1-M6/6 cells to IC50 for antiproliferative activity against human SKOV3 cells; format: functional
Method in brief: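 Relative resistance (Rr) was calculated as the SRB IC50 in Pgp-expressing SK-OV-3 MDR-1-M6/6 cells divided by the SRB IC50 in parental SK-OV-3 cells.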

[8] = test system: HeLa; test: Antiproliferative activity against human HeLa cells by SRB assay; format: functional, cell-based; method in brief: as §2
[9] = test system: HeLa; test: Antiproliferative activity against human HeLa cells expressing beta3-tubulin by SRB assay; format: functional, cell-based; method in brief: as §2
[10] = test system: HeLa; test: Resistance index, ratio of IC50 for antiproliferative activity against human HeLa cells expressing beta3-tubulin cells to IC50 for antiproliferative activity against human HeLa cells; format: functional
Method in brief: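 Relative resistance (Rr) was calculated as the SRB IC50 in βIII-tubulin-expressing HeLa cells divided by the SRB IC50 in parental HeLa cells.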

[11] = Ratio of EC50 for induction of microtubule depolymerization in rat A10 cells to IC50 for antiproliferative activity against human MDA-MB-435 cells
[12] = organism: Rattus norvegicus; test: Induction of microtubule depolymerization in rat A10 cells assessed as cellular microtubule loss up to 40 uM incubated for 18 hrs by indirect immunofluorescence assay; format: cell-based; method in brief: as §1

SMILES	EC50 [1] [nM]	IC50 [2] [nM]	IC50 [3] [nM]	inhibition [4] [%]	IC50 [5] [nM]	IC50 [6] [nM]	Ratio IC50 [7]	IC50 [8] [nM]	IC50 [9] [nM]	Ratio IC50 [10]	Ratio [11]	Activity [12]
COc1ccc2c(c1)CCCN2c1nc(N)nc2[nH]c3ccccc3c12	150	54.4	2200	71	83.2	135	1.6	72.1	87	1.2	2.8	
COc1ccc(N(C)c2nc(C)nc3[nH]c4ccccc4c23)cc1	130	33.9	1200	67	60.5	78	1.3	50.5	31.8	0.6	3.8	
CSc1ccc(N(C)c2nc(N)nc3[nH]c4ccccc4c23)cc1	1100	89.1	2300	67	156	160	1	118	78.4	0.7	12	
COc1ccc(N(C)c2nc(N)nc3[nH]c4cccc(C)c4c23)cc1	1400	220									6.5	
COc1ccc(N(C)c2ncnc3[nH]c4ccccc4c23)cc1	1200	130	2300	62	173	224	1.4	142	99.5	0.8	9.2	
COc1ccc2c(c1)CCCN2c1nc(N)nc2[nH]c3cccc(Cl)c3c12	3700	271									15	
COc1ccc(N(C)c2nc(N)nc3[nH]c4cccc(Cl)c4c23)cc1		3900										inactive
